Measured values taken from ChEMBL document CHEMBL1123876, “Effect of reductive alkylation of lysine in positions 6 and/or 8 on the histamine-releasing activity of luteinizing hormone-releasing hormone antagonists” (1987).
Values after ≈ are worked out from the molar mass of the structure shown. *1 amine or outer side, *2 acyl side, *3 side chain or, on linkers, in order; H or OH if unused. Where a SMILES comes first, the peptide text is derived from it. [ ]: non-standard residue; d: D form. X1 = O=C([C@@H](CCCCNC1CCCC1)N[*:1])[*:2]; X2 = O=C([C@H](CCCCNC1CCCC1)N[*:1])[*:2]; d2Nal = N[C@H](Cc1ccc2ccccc2c1)C(=O)O

What was measured:
Type in all cases: functional
Rattus norvegicus [1] = species: Rattus norvegicus; experiment: Antiovulatory activity in rat was expressed as percentage of (9) rats blocked at 3 ug/mL
Method in brief: (§1)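 Standard antiovulatory assay in Sprague-Dawley rats; analogue given in a 40% propane-1,2-diol/0.9% saline vehicle.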

Rattus norvegicus [2] = species: Rattus norvegicus; experiment: In vitro histamine releasing activity in rat peritoneal cells; settings: read-out: ED50 (the source's name)
Method in brief: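 Peritoneal cells from male Sprague-Dawley rats exposed in vitro to each analogue in a standard histamine-release assay. ED50 for histamine release is reported in μg/mL as mean ± standard error.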

Rattus norvegicus [3] = species: Rattus norvegicus; experiment: Antiovulatory activity in rat was expressed as percentage of (10) rats blocked at 3 ug/mL; parameters: unit: %; method in brief: as §1
Rattus norvegicus [4] = species: Rattus norvegicus; experiment: Antiovulatory activity in rat was expressed as percentage of (8) rats blocked at 3 ug/mL; method in brief: as §1
Rattus norvegicus [5] = species: Rattus norvegicus; experiment: Antiovulatory activity in rat was expressed as percentage of (9) rats blocked at 6 ug/mL; method in brief: as §1
Rattus norvegicus [6] = species: Rattus norvegicus; experiment: Antiovulatory activity in rat was expressed as percentage of rats blocked at 1 ug/mL (number of rats); method in brief: as §1

Row | Compound | Antiovulatory activity (Rattus norvegicus [1]) | EC50 (Rattus norvegicus [2]) [µg/mL] | Antiovulatory activity (Rattus norvegicus [3]) | Antiovulatory activity (Rattus norvegicus [4]) | Antiovulatory activity (Rattus norvegicus [5]) | Antiovulatory activity (Rattus norvegicus [6])
1 | CC(=O)N[C@H](Cc1ccc2ccccc2c1)C(=O)N[C@H](Cc1ccccc1)C(=O)N[C@H](Cc1ccccc1)C(=O)N[C@@H](CO)C(=O)N[C@@H](Cc1ccc(O)cc1)C(=O)N[C@H](CCCCNC(C)C)C(=O)N[C@@H](Cc1ccccc1)C(=O)N[C@@H](CCCCNC(C)C)C(=O)N1CCC[C@H]1C(=O)N[C@H](C)C(N)=O | 89 | 6.48 (≈ 4.45 µM) | – | – | – | –
2 | CC(=O)N[C@H](Cc1ccc2ccccc2c1)C(=O)N[C@H](Cc1ccccc1)C(=O)N[C@H](Cc1ccccc1)C(=O)N[C@@H](CO)C(=O)N[C@@H](Cc1ccc(O)cc1)C(=O)N[C@H](CCCN=C(N)N)C(=O)N[C@@H](Cc1ccccc1)C(=O)N[C@@H](CCCCNCc1ccc(C)cc1)C(=O)N1CCC[C@H]1C(=O)N[C@H](C)C(=O)O | – | 33 (≈ 21.9 µM) | 10 | – | – | –
3 | CC(=O)N[C@H](Cc1ccc2ccccc2c1)C(=O)N[C@H](Cc1ccccc1)C(=O)N[C@H](Cc1ccccc1)C(=O)N[C@@H](CO)C(=O)N[C@@H](Cc1ccc(O)cc1)C(=O)N[C@H](CCCN=C(N)N)C(=O)N[C@@H](Cc1ccccc1)C(=O)N[C@@H](CCCCNCc1c(C)cc(C)cc1C)C(=O)N1CCC[C@H]1C(=O)N[C@H](C)C(=O)O | – | 4.73 (≈ 3.08 µM) | 10 | – | – | –
4 | CC(=O)N[C@H](Cc1ccc2ccccc2c1)C(=O)N[C@H](Cc1ccccc1)C(=O)N[C@H](Cc1ccccc1)C(=O)N[C@@H](CO)C(=O)N[C@@H](Cc1ccc(O)cc1)C(=O)N[C@H](CCCCNC1CCCCC1)C(=O)N[C@@H](Cc1ccccc1)C(=O)N[C@@H](CCCCNC1CCCCC1)C(=O)N1CCC[C@H]1C(=O)N[C@H](C)C(N)=O | – | 5.86 (≈ 3.81 µM) | 38 | – | – | –
5 | CCCC(CCC)NCCCC[C@H](NC(=O)[C@H](Cc1ccccc1)NC(=O)[C@@H](CCCN=C(N)N)NC(=O)[C@H](Cc1ccc(O)cc1)NC(=O)[C@H](CO)NC(=O)[C@@H](Cc1ccccc1)NC(=O)[C@@H](Cc1ccccc1)NC(=O)[C@@H](Cc1ccc2ccccc2c1)NC(C)=O)C(=O)N1CCC[C@H]1C(=O)N[C@H](C)C(=O)O | – | 4.6 (≈ 3.07 µM) | – | 0 | – | –
6 | CCCCC(CCCC)NCCCC[C@H](NC(=O)[C@H](Cc1ccccc1)NC(=O)[C@@H](CCCCNC(CCCC)CCCC)NC(=O)[C@H](Cc1ccc(O)cc1)NC(=O)[C@H](CO)NC(=O)[C@@H](Cc1ccccc1)NC(=O)[C@@H](Cc1ccccc1)NC(=O)[C@@H](Cc1ccc2ccccc2c1)NC(C)=O)C(=O)N1CCC[C@H]1C(=O)N[C@H](C)C(N)=O | – | > 300 | – | – | 0 | –
7 | CC(=O)N[C@H](Cc1ccc2ccccc2c1)C(=O)N[C@H](Cc1ccccc1)C(=O)N[C@H](Cc1ccccc1)C(=O)N[C@@H](CO)C(=O)N[C@@H](Cc1ccc(O)cc1)C(=O)N[C@H](CCCN=C(N)N)C(=O)N[C@@H](Cc1ccccc1)C(=O)N[C@@H](CCCCNCC(C)(C)C)C(=O)N1CCC[C@H]1C(=O)N[C@H](C)C(=O)O | 89 | 4.68 (≈ 3.18 µM) | – | – | – | 50
8 | CC(=O)N[C@H](Cc1ccc2ccccc2c1)C(=O)N[C@H](Cc1ccccc1)C(=O)N[C@H](Cc1ccccc1)C(=O)N[C@@H](CO)C(=O)N[C@@H](Cc1ccc(O)cc1)C(=O)N[C@H](CCCCNC1CCCC1)C(=O)N[C@@H](Cc1ccccc1)C(=O)N[C@@H](CCCCNC1CCCC1)C(=O)N1CCC[C@H]1C(=O)N[C@H](C)C(N)=O (Ac-[d2Nal][dF][dF]SY[X1]F[X2]P[dA]-NH2) | – | 6.1 (≈ 4.04 µM) | 70 | – | – | –
9 | CCCC(CCC)NCCCC[C@H](NC(=O)[C@H](Cc1ccccc1)NC(=O)[C@@H](CCCCNC(CCC)CCC)NC(=O)[C@H](Cc1ccc(O)cc1)NC(=O)[C@H](CO)NC(=O)[C@@H](Cc1ccccc1)NC(=O)[C@@H](Cc1ccccc1)NC(=O)[C@@H](Cc1ccc2ccccc2c1)NC(C)=O)C(=O)N1CCC[C@H]1C(=O)N[C@H](C)C(N)=O | – | 21.9 (≈ 14 µM) | 0 | – | 56 | –
